# Experiments:
# Hepatitis C virus [1] = experiment: Antiviral activity against HCV in ET cells assessed as activity of luciferase reporter at 20 uM by subgenomic RNA replicon assay; format: functional, Hepacivirus hominis
# Summary of the method: (§1)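 ET replicon cells (dicistronic HCV replicon with firefly luciferase, three adaptive mutations) seeded at 5000/well overnight in DMEM without G418; serial compound dilutions added, 3 days incubation, luciferase read by Steady-Glo. Four replicates per point; EC50 is 50% luciferase inhibition. Marginal actives given as percent inhibition versus control at 20 µM.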
# Hepatitis B virus [2] = experiment: Antiviral activity against HBV in human HepG2(2.2.15) cells assessed as extracellular HBV virion DNA level after 24 hrs; format: functional, organism-based; conditions: HepG2 2.2.15, 24 h
# Summary of the method: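 Confluent HBV-producing 2.2.15 cell cultures were given nine consecutive daily doses of compound. Extracellular HBV DNA was measured by quantitative blot hybridization 24 h after the last dose. Cytotoxicity was read by neutral red uptake 24 h after the last dose.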
# [3] = Cytotoxicity against human HepG2(2.2.15) cells assessed as uptake of neutral red dye after 24 hrs; format: cell-based; conditions: HepG2 2.2.15, 24 h
# Summary of the method: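 2.2.15 cells, confluent, dosed daily for nine consecutive days; cytotoxicity by neutral red dye uptake 24 h after the last treatment.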
# [4] = Cytotoxicity against ET cells at 20uM; format: cell-based
# Summary of the method: (§2)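 ET replicon cells seeded at 5000/well overnight without G418; serially diluted compound for 3 days; viability by tetrazolium-based CytoTox-1 proliferation assay. Four replicates; IC50 is the concentration cutting viability by 50%. Weak compounds given as percent of control at 20 µM.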
# [5] = Cytotoxicity against human Huh7 cells assessed as rRNA level after 5 days; format: cell-based; conditions: huh-7, 120 h
# Summary of the method: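 Huh-7 cells carrying a subgenomic HCV replicon (clone B) were seeded at 3000 cells/well. Compound was added in duplicate at two dilutions right after seeding, then cells were incubated 5 days at 37 °C, 5% CO2. Total RNA was isolated, and replicon RNA and an rRNA internal control were co-amplified by one-step multiplex real-time RT-PCR.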
# Hepatitis C virus [6] = experiment: Antiviral activity against HCV in human Huh7 cells assessed as reduction of viral level after 5 days by RNA subgenomic replicon assay; format: functional, organism-based, Hepacivirus hominis; conditions: Huh-7, 120 h
# Summary of the method: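 Huh-7 clone B subgenomic replicon cells seeded at 3000/well, compounds added in duplicate at two dilutions right after seeding; 5 days at 37 °C, 5% CO2. Total RNA isolated; replicon RNA and rRNA control amplified by multiplex one-step real-time RT-PCR. Activity as ΔCt versus no-drug control; EC50/EC90 for 50%/90% reduction.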
# Hepatitis C virus [7] = experiment: Antiviral activity against HCV in ET cells assessed as activity of luciferase reporter by subgenomic RNA replicon assay; format: functional, organism-based, Hepacivirus hominis; summary of the method: as §1
# [8] = Cytotoxicity against ET cells; format: cell-based; conditions: for IC50: ET; summary of the method: as §2
# Hepatitis B virus [9] = experiment: Antiviral activity against HBV in human HepG2(2.2.15) cells assessed as replication intermediates after 24 hrs; format: functional, organism-based; conditions: HepG2 2.2.15, 24 h
# Summary of the method: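 Confluent 2.2.15 cultures in 96-well format given nine consecutive daily doses; HBV DNA quantified by blot hybridization 24 h after the last treatment.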
# Hepatitis B virus [10] = experiment: Antiviral activity against lamivudine-resistant HBV reverse transcriptase M204V mutant in human Huh7 cells after 4 days by intracellular HBV DNA replication assay; format: functional, organism-based; conditions: Huh-7, 96 h
# Summary of the method: (§3)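 In a 5-day transient transfection assay, cells expressed wild-type or lamivudine- or adefovir-resistant HBV mutants. After 4 days of drug treatment, intracellular HBV DNA replication intermediates were quantified by Southern blot hybridization.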
# Hepatitis B virus [11] = experiment: Antiviral activity against adefovir-resistant wild type HBV in human Huh7 cells after 4 days by intracellular HBV DNA replication assay; format: functional, organism-based; conditions: Huh-7, 96 h; summary of the method: as §3
# Hepatitis B virus [12] = experiment: Antiviral activity against adefovir-resistant HBV reverse transcriptase M204V mutant in human Huh7 cells after 4 days by intracellular HBV DNA replication assay; format: functional, organism-based; conditions: Huh-7, 96 h; summary of the method: as §3
# Hepatitis B virus [13] = experiment: Antiviral activity against lamivudine-resistant HBV reverse transcriptase LM/reverse transcriptase MV double mutant in human Huh7 cells after 4 days by intracellular HBV DNA replication assay; format: functional, organism-based; conditions: Huh-7, 96 h; summary of the method: as §3
# Hepatitis B virus [14] = experiment: Antiviral activity against adefovir-resistant HBV reverse transcriptase LM/reverse transcriptase MV double mutant in human Huh7 cells after 4 days by intracellular HBV DNA replication assay; format: functional, organism-based; conditions: Huh-7, 96 h; summary of the method: as §3
# Hepatitis B virus [15] = experiment: Antiviral activity against lamivudine-resistant HBV reverse transcriptase L180M mutant in human Huh7 cells after 4 days by intracellular HBV DNA replication assay; format: functional, organism-based; conditions: Huh-7, 96 h; summary of the method: as §3
# Hepatitis B virus [16] = experiment: Antiviral activity against adefovir-resistant HBV reverse transcriptase L180M mutant in human Huh7 cells after 4 days by intracellular HBV DNA replication assay; format: functional, organism-based; conditions: Huh-7, 96 h; summary of the method: as §3
# Hepatitis B virus [17] = experiment: Antiviral activity against adefovir-resistant HBV reverse transcriptase 236T mutant in human Huh7 cells after 4 days by intracellular HBV DNA replication assay; format: functional, organism-based; conditions: Huh-7, 96 h; summary of the method: as §3
# Hepatitis B virus [18] = experiment: Antiviral activity against lamivudine-resistant HBV reverse transcriptase 236T mutant in human Huh7 cells after 4 days by intracellular HBV DNA replication assay; format: functional, organism-based; conditions: Huh-7, 96 h; summary of the method: as §3
# Hepatitis B virus [19] = experiment: Antiviral activity against lamivudine-resistant HBV reverse transcriptase M204I mutant in human Huh7 cells after 4 days by intracellular HBV DNA replication assay; format: functional, organism-based; conditions: Huh-7, 96 h; summary of the method: as §3
# Hepatitis B virus [20] = experiment: Antiviral activity against lamivudine-resistant wild type HBV in human Huh7 cells after 4 days by intracellular HBV DNA replication assay; format: functional, organism-based; conditions: Huh-7, 96 h
# Summary of the method: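 Transient transfection of HBV into cells, 5-day assay; compounds applied for 4 days, then intracellular HBV DNA replication intermediates quantified by Southern blot hybridization to derive EC50.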
# Hepatitis B virus [21] = experiment: Antiviral activity against adefovir-resistant HBV reverse transcriptase M204I mutant in human Huh7 cells after 4 days by intracellular HBV DNA replication assay; format: functional, organism-based; conditions: Huh-7, 96 h; summary of the method: as §3
# [22] = Selectivity index, EC50 for HCV to IC50 for ET cells; format: functional
# Summary of the method: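 SI50 from ET replicon luciferase EC50 (3-day assay) and CytoTox-1 viability IC50, each averaged from four replicates.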
structure (smiles),measurement,setting,value
N#Cc1cn([C@@H]2C=C(CO)[C@@H](O)[C@H]2O)c2ncnc(N)c12,Activity,Hepatitis C virus [1],0.5%
same,EC50,Hepatitis B virus [2],> 10 µM
same,IC50,[3],> 300 µM
same,Activity,[4],103.3%
C[C@@]1(O)[C@H](O)[C@@H](CO)O[C@H]1n1ccc(N)nc1=O,CC50,[5],> 50 µM
same,EC50,Hepatitis C virus [6],3500 nM
same,EC90,Hepatitis C virus [6],11 µM
Nc1ncnc2c1c(Br)cn2[C@@H]1C=C(CO)[C@@H](O)[C@H]1O,EC50,Hepatitis B virus [2],> 10 µM
same,EC50,Hepatitis C virus [7],16.7 µM
same,IC50,[3],> 300 µM
same,IC50,[8],41.7 µM
Nc1ncnc2c1c(I)cn2[C@@H]1C=C(CO)[C@@H](O)[C@H]1O,EC50,Hepatitis B virus [9],1600 nM
same,EC50,Hepatitis B virus [2],0.43 µM
same,EC50,Hepatitis C virus [7],2.1 µM
same,IC50,[3],> 300 µM
same,IC50,[8],15 µM
Nc1ccn([C@@H]2CS[C@H](CO)O2)c(=O)n1 [LAMIVUDINE],EC50,Hepatitis B virus [10],> 100 µM
same,EC50,Hepatitis B virus [9],150 nM
same,EC50,Hepatitis B virus [11],1300 nM
same,EC50,Hepatitis B virus [12],1500 nM
same,EC50,Hepatitis B virus [13],> 100 µM
same,EC50,Hepatitis B virus [14],1600 nM
same,EC50,Hepatitis B virus [15],10 µM
same,EC50,Hepatitis B virus [2],0.048 µM
same,EC50,Hepatitis B virus [16],1600 nM
same,EC50,Hepatitis B virus [17],7.7 µM
same,EC50,Hepatitis B virus [18],300 nM
same,EC50,Hepatitis B virus [19],> 100 µM
same,IC50,[3],> 2000 µM
same,EC50,Hepatitis B virus [20],200 nM
same,EC50,Hepatitis B virus [21],1800 nM
Nc1ncnc2c1c(F)cn2[C@@H]1C=C(CO)[C@@H](O)[C@H]1O,Activity,Hepatitis C virus [1],9.5%
same,EC50,Hepatitis B virus [2],> 10 µM
same,IC50,[3],> 300 µM
same,Activity,[8]; et,112.7%
Nc1ncnc2c1ncn2CCOCP(=O)(O)O [ADEFOVIR],EC50,Hepatitis B virus [11],1300 nM
same,EC50,Hepatitis B virus [12],1500 nM
same,EC50,Hepatitis B virus [14],1600 nM
same,EC50,Hepatitis B virus [16],1600 nM
same,EC50,Hepatitis B virus [17],7.7 µM
same,EC50,Hepatitis B virus [21],1800 nM
Nc1ncnc2c1c([N+](=O)[O-])cn2[C@@H]1C=C(CO)[C@@H](O)[C@H]1O,EC50,Hepatitis B virus [2],> 10 µM
same,IC50,[3],> 300 µM
same,Activity,[4],101.5%
C=Cc1cn([C@@H]2C=C(CO)[C@@H](O)[C@H]2O)c2ncnc(N)c12,Activity,Hepatitis C virus [1],49.2%
same,EC50,Hepatitis B virus [9],10000 nM
same,EC50,Hepatitis B virus [2],3.3 µM
same,IC50,[3],> 300 µM
same,Activity,[4],99.7%
Nc1ccn([C@@H]2O[C@H](CO)[C@@H](O)[C@]2(O)F)c(=O)n1,CC50,[5],> 50 µM
same,EC50,Hepatitis C virus [6],1700 nM
same,EC90,Hepatitis C virus [6],5.3 µM
C#Cc1cn([C@@H]2C=C(CO)[C@@H](O)[C@H]2O)c2ncnc(N)c12,EC50,Hepatitis B virus [9],1800 nM
same,EC50,Hepatitis B virus [2],0.32 µM
same,EC50,Hepatitis C virus [7],20.1 µM
same,IC50,[3],> 300 µM
same,IC50,[8],48.9 µM
NC(=O)c1cn([C@@H]2C=C(CO)[C@@H](O)[C@H]2O)c2ncnc(N)c12,EC50,Hepatitis B virus [2],> 10 µM
same,EC50,Hepatitis C virus [7],1.8 µM
same,IC50,[3],300 µM
same,IC50,[8],11.8 µM
C[C@@]1(O)[C@H](O)[C@@H](CO)O[C@H]1n1cnc2c(N)ncnc21,Ratio,[22],> 66.7
same,EC50,Hepatitis C virus [7],0.15 µM
same,IC50,[8],> 10 µM
Nc1ncnc2c1c(Cl)cn2[C@@H]1C=C(CO)[C@@H](O)[C@H]1O,EC50,Hepatitis B virus [2],> 10 µM
same,EC50,Hepatitis C virus [7],14.7 µM
same,IC50,[3],> 300 µM
same,IC50,[8],50.1 µM

# — ChEMBL document CHEMBL1139357, “Synthesis and anti-hepatitis B virus and anti-hepatitis C virus activities of 7-deazaneplanocin A analogues in vitro” (J Med Chem, 2009)
